# Shown are actives, neighbours in structure and some others; about 1.8% of the full set was active somewhere.
# MBD2 DNA inh = inhibitors of MBD2 binding to methylated DNA, primary screen, biochemical, TR-FRET, DNA-binding domain, human | MBD2 binding to methylated oligonucleotide | inhibition, % at 4.4 µM | 370,000 tested, 0.31% active; in the data active means inhibition above about 13%
# LEDGF integ inh = blockers of LEDGF/p75-dependent integrase strand transfer – biochemical, TR-FRET, high throughput, primary screen; HIV-1 integrase (with human LEDGF/p75); TR-FRET IN-LEDGF/p75 DNA integration, Eu/Cy5; inhibition, % at 3.7 µM; 370,000 tested, 0.64% active; AID 743269, 2014;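 active means inhibition above the screen-wide mean plus 3 SD, cut at about 13% in these data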;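 further: signal is the Cy5 over europium emission ratio at 671 and 618 nm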
# TDP2 absorb = human TDP2 enzyme inhibitors, primary screen, biochemical, epi absorbance, recombinant enzyme. inhibition, % at 12.8 µM. Tyrosyl-DNA phosphodiesterase 2 (Homo sapiens), O95551. 370,000 tested, 0.34% active. AID 720702, 2013. T5PNP hydrolysis, p-nitrophenol absorbance 415 nm;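 active means inhibition above the mean of all tested compounds plus 3 SD, set per campaign, cut at about 25% in these data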
#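 Incubation: 2 h at 37 °C; Test system: recombinant human TDP2; Quantity: enzyme 120 nM; Read-out basis: percent inhibition; Medium: 50 mM Tris-HCl pH 7.5 with Mg2+, KCl, DTT, BSA; Repeats: single replicate; Compound: 12.8 µM single point, 1% DMSO; Signal: epi absorbance; Reagent: 5 mM T5PNP chromogenic substrate; Benchmarks: no-enzyme high, DMSO-plus-enzyme low.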
# NSD2 HMT inh = NSD2 histone methyltransferase inhibitors, primary screen, biochemical, AlphaScreen, single concentration, set 2; Histone-lysine N-methyltransferase NSD2 (Homo sapiens), O96028; NSD2 peptide methylation, 120 min; inhibition, % at 12.5 µM; 310,000 tested, 0.54% active; AID 743445, 2014; in the data active means inhibition above about 50%
# CASP6 VEID inh = human caspase-6 inhibitors, primary screen, biochemical, VEID-R110 fluorescence, single point, set 2; purified caspase-6, Z-VEID-R110 cleavage fluorescence; 350,000 tested, 0.53% active; P55212; inhibition, % at 12.5 µM;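 active means mean inhibition across replicates at least about 35%, with every replicate also reaching that limit, limit read from the data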
# UHRF1 MBD2 ctr = UHRF1 methylated DNA binding inhibitors, primary screen, counter-screen for MBD2 inhibitor project, biochemical, TR-FRET, human UHRF1, single concentration; E3 ubiquitin-protein ligase UHRF1 (Homo sapiens), Q96T88; UHRF1 binding to methylated oligo; inhibition, % at 4.4 µM; 370,000 tested, 0.75% active; in the data active means inhibition above about 21%;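 further: UHRF1 SRA domain binding a hemimethylated CpG hairpin DNA probe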
# TDP2 confirm = human TDP2 enzyme inhibitors, retest, confirmation, biochemical, epi absorbance, recombinant enzyme; shares compounds with TDP2 absorb; absorbance read-out; inhibition, % at 12.8 µM; 1,100 tested, 22% active; in the data active means inhibition above about 25%
# IN multimer act = HIV-1 IN multimer formation enhancers, counter-screen for LEDGF/p75 integration inhibitor project, biochemical, TR-FRET | 2,000 tested, 17% active | shares compounds with LEDGF integ inh | activation, % at 7.7 µM | TR-FRET HIV-1 integrase multimerization; in the data active means activation above about 8.9%
# TRFRET interf = TR-FRET optical interference artefacts, confirmation, artefact control for LEDGF/p75-dependent integration inhibitor project, biochemical, HIV-1 IN multimerization | 2,000 tested, under 10 active | inhibition, % at 7.7 µM | shares compounds with LEDGF integ inh | TR-FRET optical interference counterscreen;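 active means inhibition above the mean over all tested compounds plus 3 SD, which no compound reached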
# LEDGF integ conf = inhibitors of HIV-1 IN-LEDGF/p75 DNA integration, confirmation, biochemical, TR-FRET. shares compounds with LEDGF integ inh. inhibition, % at 3.7 µM. TR-FRET LEDGF/p75-dependent HIV-1 integration. 2,000 tested, 36% active; in the data active means inhibition above about 14%
# Hits are given with their value; – = inactive; · = no result shown; ! = not active in a repeat.
SMILES,MBD2 DNA inh,LEDGF integ inh,TDP2 absorb,NSD2 HMT inh,CASP6 VEID inh,UHRF1 MBD2 ctr,TDP2 confirm,IN multimer act,TRFRET interf,LEDGF integ conf
COc1ccc(C(O)c2nccc3cc(OC)c(OC)cc23)cc1OC (stereo not drawn),–,29,34,–,–,–,–,–,–,–
O=C1c2ccccc2C(=O)c2[nH]cnc21,–,–,–,–,–,–,·,·,·,·
COc1ccccc1Nc1cc2cc(Br)ccc2c(=O)[nH]1,–,21,63,·,·,–,57,–,–,73
CCC(=O)Nc1ccc2c(c1)OC[C@@H](C)N(C(=O)CN(C)C)C[C@@H](C)[C@@H](OC)CN(C)C2=O,·,·,·,·,–,·,·,·,·,·
COc1cc(C2C(C#N)=C(N)Oc3c2c(-c2ccccc2)nn3-c2ccccc2)cc(OC)c1OC (stereo not drawn),–,19,80,–,·,–,–,–,–,–
Nc1ccc(N2CCOCC2)c2nonc12,19,22,92,·,83,30,36,–,–,–
CC(O)(CS(=O)(=O)Cc1ccccc1)C(=O)Nc1ccc(C(F)(F)F)cc1 (stereo not drawn),–,–,–,–,·,–,·,·,·,·
COc1ccc(CCNC(=O)c2cc(-c3ccccn3)nc3ccccc23)cc1,–,–,–,–,–,–,·,·,·,·
COc1cccc(CN(C)C[C@H]2OCc3ccccc3-c3ccccc3C(=O)N([C@H](C)CO)C[C@@H]2C)c1,·,·,·,·,–,·,·,·,·,·
CCOc1cc(/C=N/Nc2nnc(C)n2N)ccc1OC(C)=O,–,30,43,–,–,–,–,–,–,–
COc1ccc(C)cc1NC(=O)C(OC(=O)CNC(=O)c1cc(C)cc(C)c1)c1ccccc1 (stereo not drawn),–,–,–,–,–,–,·,·,·,·
CCOc1ccc2nc(NC(=S)N(C)C)sc2c1,–,14,26,–,·,–,–,–,–,–
CC1=NN(c2ccc(C)cc2C)C(=O)C1C(c1ccccc1O)C1C(=O)N(c2ccc(C)cc2C)N=C1C (stereo not drawn),–,29,79,–,·,–,–,–,–,–
COCC#Cc1ccc2c(c1)O[C@H](CN(C)CC1CC1)[C@H](C)CN([C@@H](C)CO)S2(=O)=O,·,·,·,·,–,·,·,·,·,·
Cc1ccc(-c2cc3c(nn2)-c2ccccc2C3=O)cc1,–,–,–,–,–,–,·,·,·,·
O=c1[nH]c(Nc2ccccc2)cc2cc(Br)ccc12,–,35,83,·,99,–,58,–,–,58
COc1ccc(OC)c(C2C(C#N)=C(N)Oc3c2c(C)nn3-c2cccc(Cl)c2)c1 (stereo not drawn),–,17,82,–,·,–,–,–,–,–
Cc1ccc(S(=O)(=O)NC2=C(N3CCN(c4ccccc4F)CC3)C(=O)c3ccccc3C2=O)cc1,–,15!,25!,–,–,–,–,–,–,–
O=C(Nc1ccc(N2CCN(c3ccc(O)cc3)CC2)cc1)Oc1ccccc1,–,–,–,–,–,–,·,·,·,·

# Screening data (PubChem)
